Assay outcomes deposited in PubChem BioAssay by several laboratories.
SR-BI uptake up – enhances SR-BI lipid uptake from DiI-HDL. CHO ldlA[mSR-BI] cells, DiI-HDL uptake fluorescence, 3 h; 100 = double the neutral-control signal. activation, % at 12.5 µM. actives 0.096% (n = 320,000);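 active = mean replicate activation of at least 60% and every replicate at or above 60%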
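Material – SR-BI-overexpressing, LDLR-lacking CHO cells · Medium – BSA-supplemented, HEPES-buffered Ham's F12, pH 7.4 · Doses – single concentration · Times – compound with DiI-HDL co-incubation, 3 h at 37 °C · Measured by – bottom-read fluorescence, 550/595 nm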
SR-BI HDL uptake – mouse SR-BI HDL lipid transfer inhibition | Q61009 | ldlA[mSR-BI] CHO cells, DiI-HDL uptake fluorescence, 3 h | inhibition, % at 12.5 µM | actives 0.96% (n = 320,000) | AID 488896;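 active = mean replicate inhibition of at least 70% and a set share of replicates each scoring 70 or more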
Target sequence (Q61009 whole entry, looked up): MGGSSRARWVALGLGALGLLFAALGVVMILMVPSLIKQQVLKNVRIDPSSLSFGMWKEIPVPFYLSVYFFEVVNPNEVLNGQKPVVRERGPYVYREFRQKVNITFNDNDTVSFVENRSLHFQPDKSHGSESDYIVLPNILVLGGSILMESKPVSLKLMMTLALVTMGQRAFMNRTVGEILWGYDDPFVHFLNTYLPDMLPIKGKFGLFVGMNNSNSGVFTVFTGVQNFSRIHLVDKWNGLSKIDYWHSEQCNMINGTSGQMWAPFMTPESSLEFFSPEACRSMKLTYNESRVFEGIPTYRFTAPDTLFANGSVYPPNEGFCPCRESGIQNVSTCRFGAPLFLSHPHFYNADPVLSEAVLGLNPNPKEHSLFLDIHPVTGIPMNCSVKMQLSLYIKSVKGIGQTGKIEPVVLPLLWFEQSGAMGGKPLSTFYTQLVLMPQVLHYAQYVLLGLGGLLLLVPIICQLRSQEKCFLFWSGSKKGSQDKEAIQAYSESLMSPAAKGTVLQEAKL
FID counter – displaces DNA intercalator in HCV helicase counter-screen | DNA fluorescent intercalator displacement, fluorescence | inhibition, % at 7.9 µM | actives 0.17% (n = 290,000); in the data active = inhibition above about 37%;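 also: higher means more ethidium bromide displaced from hairpin DNA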
ANO1 block – mouse TMEM16A channel inhibition, primary screen; HEK293 TMEM16A/YFP iodide influx fluorescence, ionomycin; actives 1.2% (n = 310,000); AID 588511; normalized B-score (activity score, 25-100; higher = stronger inhibition) at 10 µM;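 active = ratio plate-corrected score three or more library SD toward inhibition, starting fluorescence score within five deviations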;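 also: score derived from kinetic fluorescence span divided by baseline fluorescence per well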
Kir21 inh – inhibitors of mouse Kir2.1 inward-rectifier potassium channel; P35561; HEK293-Kir2.1, FluxOR thallium flux fluorescence; stronger effect = lower value; B-score at 10 µM; actives 0.85% (n = 310,000);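 active = fluorescence ratio B-score at or below minus 3 SD of library scores, with starting-brightness B-score within 2 SD, cut at about -4.2 in these data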;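 also: channel flux triggered by added potassium and thallium sulfate stimulus; B-score of peak minus minimum fluorescence over baseline after thallium stimulus; more negative B-score means stronger Kir2.1 block with less thallium influx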
TMEM16A act – activators or potentiators of mouse TMEM16A chloride channel; Q8BHY3; HEK293 TMEM16A/YFP-H148Q/I152L, iodide quench fluorescence; stronger effect = lower value; B-score at 10 µM; actives 0.3% (n = 340,000); AID 623877;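 active = fluorescence-ratio B-score plate-corrected deviation score at least 3 library SD below zero, with starting fluorescence score within 5 deviations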;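 also: channel opened by trigger with iodide after compound preincubation; score built on the fluorescence ratio of max minus min over baseline; more negative score means more quench and so TMEM16A activation or potentiation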
Numbers stand for hits; n = inactive; x = no result given. In the library only some 3% were active in any assay of this set; here they are far more common.

SMILES	SR-BI uptake up	SR-BI HDL uptake	FID counter	ANO1 block	Kir21 inh	TMEM16A act
Cc1ccccc1S(=O)(=O)Cc1ccc(C(=O)NC2CCCCC2)o1	n	n	n	n	n	n
CCCCSC1=C(C#N)C(c2ccccc2C)CC(=O)N1 (stereo unspecified)	n	n	n	n	n	n
CNC(=O)c1[nH]cnc1C(=O)Nc1cccc(OC)c1	n	n	n	n	-4.5	n
CCOc1ccc(/C=C2/C(=N)N3OC(C)=CC3=NC2=O)cc1OC	85.5	n	n	n	n	n
O=C(O)c1ccc(N2C(=O)CC(N3C(=O)/C(=C/c4ccc(Cl)cc4)SC3=S)C2=O)cc1 (stereo unspecified)	x	x	n	n	n	n
CCN(CC)S(=O)(=O)c1cccc(NC(=O)/C=C/c2ccc([N+](=O)[O-])cc2)c1	n	76	n	n	n	n
Clc1ccc(C2=NCCn3nc4ccccc4c32)cc1	n	n	x	n	n	n
CCOC(=O)[C@H]1[C@H]2COc3ccc(Cl)cc3[C@@H]2N2C(=O)[C@@H](CO)NC(=O)[C@@]12C	n	n	x	x	x	n
CCc1c(C(=O)N/N=C/c2sccc2C)nnn1-c1nonc1N	n	77	n	n	n	n
Cc1ccc(OCCCC(=O)Nc2ccc(S(N)(=O)=O)cc2)cc1	n	n	n	n	n	-5.3
O=C(O)c1ccccc1Nc1ccc2nonc2c1[N+](=O)[O-]	n	n	n	x	n	n
CC(C)CC(=O)Nc1c(C(=O)N2CCN(Cc3ccccc3)CC2)oc2ccccc12	n	n	n	n	n	n
COc1ccc2nc(C)cc(N/N=C/c3ccccc3)c2c1	n	n	x	x	x	n
CCOc1ccc(NC(=O)CS(=O)CC(=O)NC2CCCc3ccccc32)cc1 (stereo unspecified)	n	74	n	n	n	n
CCOC(=O)C1=C(CSc2nc(-c3ccccc3)ccc2C#N)OC(N)=C(C#N)C1c1cccnc1 (stereo unspecified)	n	n	n	n	n	n
COc1ccc(C(CNC(=O)C(C)c2ccc3cc(OC)ccc3c2)N(C)C)cc1 (stereo unspecified)	x	x	n	n	-4.9	n
CCN(Cc1cc2ccccc2[nH]c1=O)C(=O)C1CCCCC1	n	n	n	n	n	n
Cc1ccc(C(=O)N2CCCCC2)cc1NC1=C(Cl)C(=O)N(Cc2ccccc2)C1=O	n	n	x	x	x	n
CCOC(=O)c1[nH]cnc1C(=O)Nc1cccc(OC)c1	x	x	n	n	n	n
COc1ccc(/C(C)=N/Nc2nc(C)cc(-c3ccccc3)n2)cc1	x	x	x	n	n	n
CCN(CC)S(=O)(=O)c1cccc(-c2nnc(SCCCC(=O)c3ccc(F)cc3)o2)c1	n	n	n	n	n	-4.6
O=C(O)c1cc(-n2nnnc2SCc2ccc([N+](=O)[O-])cc2)ccc1Cl	n	n	n	n	n	n
COc1ccccc1OCC(=O)NC1CCCc2ccccc21 (stereo unspecified)	x	x	n	n	-4.9	n
CCC(=O)Nc1ccc(NCc2cccs2)cc1	n	n	n	n	n	n
CC(c1ccon1)N(C)C(=O)CCc1nnc(C2(c3ccc(Cl)cc3)CCC2)o1 (stereo unspecified)	n	n	n	n	-4.9	n
SMILES	SR-BI uptake up	SR-BI HDL uptake	FID counter	ANO1 block	Kir21 inh	TMEM16A act
COc1ccccc1N(CC(=O)NCCSCc1ccccc1)S(C)(=O)=O	n	n	n	n	n	n
COc1ccc(NC(=O)C(CC(C)C)NC(=O)C2CCC(C)CC2)c(OC)c1 (stereo unspecified)	n	72.2	n	n	n	n
CCOC(=O)c1csc(NC(=O)c2cc(OC)c(OC)c(OC)c2)n1	n	77.2	n	n	n	n
N#Cc1ccc(NC(=O)Nc2ccc(Oc3ccc(NC(=O)Nc4ccc(C#N)cc4)cc3)cc2)cc1	n	87	n	n	n	n
O=C(CCNS(=O)(=O)c1ccc(Br)cc1)Nc1cccc(F)c1	x	x	n	n	n	n
O=c1c(Cl)c(Cl)cnn1Cc1nnc(-c2ccccc2Br)o1	n	n	n	x	n	-13
Cc1sc2nc(CSC(C)C(=O)Nc3cc(S(C)(=O)=O)ccc3Cl)[nH]c(=O)c2c1C (stereo unspecified)	n	n	x	n	n	n
CSc1cccc(NC(=S)NCCCN2CCN(c3ccc(F)cc3)CC2)c1	201	n	n	n	-5.8	n
COc1ccc(C)cc1NS(=O)(=O)c1cc(C)ccc1C	n	n	n	n	n	n
Cc1[nH]n(-c2ncc(-c3ccccc3)s2)c(=O)c1C(c1ccc(Br)cc1)C(C#N)C#N (stereo unspecified)	n	n	n	n	-5.6	n
OCCC1CN(Cc2cccn2-c2ncccn2)CCN1C1CCCC1 (stereo unspecified)	x	x	n	n	n	n
COc1ccc2ccccc2c1/C=N/NC(=O)c1nnn(-c2nonc2N)c1C(C)C	n	77	n	n	n	n
Cc1ccc(SCCC(=O)OCC(=O)Nc2ccc(S(N)(=O)=O)cc2)cc1	x	x	n	n	n	-4.9
O=C(CSc1nnc(-c2cccnc2)n1Cc1ccco1)c1ccc(Br)cc1	n	n	n	n	-5.94	n
Nc1ncnc(Nc2ccccc2Oc2ccccc2)n1	n	n	x	x	x	n
CC(C)CCN1CCN(C2CCN(c3ccccc3)CC2)CC1CCO (stereo unspecified)	n	n	n	n	n	n
COc1ccc(/C=N/N=C2/CC(C)(C)Cc3n[nH]c(=O)cc32)cc1	n	n	n	n	n	-9.1
CC1(c2ccc3c(c2)OCCCO3)NC(=O)N(CC(=O)Nc2cccc(C#N)c2)C1=O (stereo unspecified)	n	n	x	x	x	n
Cc1[nH]c(C(=O)N/N=C/c2ccc(N(C)C)cc2)c(C)c1C(=O)N/N=C/c1ccc(N(C)C)cc1	n	87	n	n	n	n
COc1ccc(NC(=O)N(C)C[C@H]2Oc3ccc(NC(=O)C4CC4)cc3CC(=O)N([C@@H](C)CO)C[C@@H]2C)cc1	n	n	x	x	x	x
CN(C)C(=O)CN1C(=O)NC(c2ccccc2)(c2ccccc2)C1=O	x	x	n	n	n	n
O=C(CSC1CN(C(c2ccccc2)c2ccccc2)C1)N/N=C/c1ccccc1	n	n	n	n	n	n
CCOC(=O)c1ccccc1NC(=O)CSc1nnc(COc2ccccc2)n1CC	n	n	n	n	-6.2	n
c1cn2cc(CN3CCOCC3)nc2s1	n	n	n	25	n	n
CCOc1cc(CNCc2ccccc2)ccc1OCc1ccc(Cl)cc1	n	n	45.8	100	n	n
O=C(CSCCc1ccccn1)Nc1cccnc1Cl	n	n	n	25	n	n
CCOC(=O)c1cc(CC)sc1NC(=O)COC(=O)c1ccccn1	n	n	x	n	n	n
COc1ccccc1C(=O)N(CCC1CCCN1C)c1nc2ccccc2s1 (stereo unspecified)	n	n	42	n	n	n
Cc1cnc(C(=O)OC(C)C(=O)NCc2ccccc2)cn1 (stereo unspecified)	n	n	x	n	n	n
